Tests used:
[1] = tested on: HRPT cells; test: Palmitate-induced lipoapoptosis by TUNEL in HRPT cells; assay type: cell-based, human; conditions: for Effect on palmitate-induced lipoapoptosis: drug 5 μM, 2 hr, then palmitate 100 μM, 16 hr
How it was run: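 Immortalized human kidney proximal tubule cells were grown to near confluence on glass coverslips. They were preincubated with test compound (5 μM, 2 hr, 37°C), then albumin-complexed palmitate was added (100 μM, 16 hr, 37°C). Fixed cells were scored by TUNEL under fluorescence microscopy at 400X by blinded operators, ten random fields, one experiment. Mean ± SD; ANOVA.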

[2] = molecular target: human FATP2 (Homo sapiens, UniProt O14975); test: BODIPY-C16 FA uptake in HRPT cells stably expressing human FATP2; assay type: cell-based

IC50 [2] [nM] | IC50 ([1]; read-out: IC50 for palmitate-induced apoptosis, compound 2 hr 37° C, then palmitate 100 μM, 16 hr) [nM] | Compound | Effect on palmitate-induced lipoapoptosis [1]
– | – | Grassofermata | increased apoptosis
– | – | O=C1Nc2ccc(Br)cc2C12NN=C(c1ccccc1)S2 (centres unmarked) [Lipofermata] | protective
> 500000 | – | CCCCCc1cccc(CC(=O)O)c1 [PBI-4050] | –
– | 600 | Cc1ccc2c(c1)C1(NN=C(c3ccccc3)S1)C(=O)N2 (centres unmarked) [Compound 1] | protective

Reference: publication PMC10527240 (International journal of biological macromolecules, 2023)
